Consider 14 compounds from ChEMBL document CHEMBL1649079, “Pipecolic acid derivatives as small-molecule inhibitors of the Legionella MIP protein” (J Med Chem, 2011).

pIC50, pKi: −log10 of the molar value. Calls of active or inactive are those of the source. The calls are words filed in the database; no cut-off is given here.

Assay [1] concerns the target T1, Peptidyl-prolyl cis-trans isomerase FKBP1A (Homo sapiens, UniProt P62942). In words: Inhibition of PPIase activity of human FKBP12 expressed in Escherichia coli by spectrophotometry. An outline of the steps:
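Chymotrypsin-coupled PPIase assay using 20 nM FKBP12 and 40 μM succinyl-Ala-Phe-Pro-Phe-4-nitroanilide. Enzyme and substrate preincubated with or without various inhibitor concentrations for 4 min at 10 °C in 35 mM HEPES/NaOH, pH 7.8.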

The target in assay [2] is Outer membrane protein MIP (Legionella pneumophila, UniProt Q70YI1).
Outer membrane protein MIP, sequence (Q70YI1 21-233 limits assumed): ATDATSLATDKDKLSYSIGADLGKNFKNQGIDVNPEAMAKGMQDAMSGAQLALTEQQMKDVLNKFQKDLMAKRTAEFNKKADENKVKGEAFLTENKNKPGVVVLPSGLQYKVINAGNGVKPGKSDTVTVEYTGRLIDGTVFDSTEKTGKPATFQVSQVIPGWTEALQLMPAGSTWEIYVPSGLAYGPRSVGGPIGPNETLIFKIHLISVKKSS
Assay [3] deals with Legionella pneumophila. Briefly: Antibacterial activity against MIP protein-deficient Legionella pneumophila JR32-2 infected in human U937 cells at 50 uM after 24 to 48 hrs. The assay is classed as functional, organism-based. The method, boiled down: (§1)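 U937 macrophage-like cells infected at MOI 10, with or without 50 μM compound kept present throughout incubation. Extracellular bacteria killed with gentamicin 2 h post-infection. Infection samples plated on BCYE agar for CFU counts immediately and after 24 and 48 h.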

Assay [4] concerns Escherichia coli. In words: Antibacterial activity against Escherichia coli HB101 infected in human U937 cells at 50 uM after 24 to 48 hrs. The assay is classed as functional, cell-based. The conditions noted are these: U-937. The method, boiled down:
as §1

Assay [5] deals with Legionella pneumophila. In words: Antibacterial activity against wild type Legionella pneumophila Philadelphia-1 JR32 infected in human U937 cells at 50 uM after 24 to 48 hrs. The assay is classed as functional, organism-based. The conditions noted are these: U-937. An outline of the steps:
as §1

Assay [6] deals with T1, Peptidyl-prolyl cis-trans isomerase FKBP1A. In words: Inhibition of FKBP12.

T1 sequence (P62942 whole entry): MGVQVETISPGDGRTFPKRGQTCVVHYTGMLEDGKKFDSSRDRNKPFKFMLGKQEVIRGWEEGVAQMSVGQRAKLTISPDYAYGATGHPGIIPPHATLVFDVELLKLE

For the compound `CCOC(=O)C1CCCCN1S(=O)(=O)c1ccccc1` (stereo not drawn), the pIC50 (in general, −log10 of the IC50, conventionally taken in molar units) in assay [1] was 5.51; in assay [2], below 4.00.

Consider `CCC(C)C(=O)C(=O)N1CCCCC1C(=O)OC(CCc1ccccc1)c1ccccc1` (stereo not drawn), for which the pIC50 is below 4.52 in assay [1] and below 4.00 in assay [2].

Turning to `COc1cc(CCCOC(=O)C2CCCCN2S(=O)(=O)c2cccc([N+](=O)[O-])c2)cc(OC)c1OC` (stereo not drawn), the pIC50 was 7.15 in assay [1] and below 4.00 in assay [2].

As for `Nc1cccc(S(=O)(=O)N2CCCCC2C(=O)OCCCc2cccnc2)c1` (stereo not drawn), the results for the pIC50 in assay [1] and in assay [2] were 6.49 and below 4.00, respectively.

On to `CCC(C)C(=O)C(=O)N1CCCCC1C(=O)OCCCc1cc(OC)c(OC)c(OC)c1` (stereo not drawn), for which the pIC50 in assay [1] is 5.38; in assay [2], below 4.00.

Take `CO[C@H]1C[C@@H]2CC[C@@H](C)[C@@](O)(O2)C(=O)C(=O)N2CCCC[C@H]2C(=O)O[C@H]([C@H](C)C[C@@H]2CC[C@@H](O)[C@H](OC)C2)CC(=O)[C@H](C)/C=C(\C)[C@@H](O)[C@@H](OC)C(=O)[C@H](C)C[C@H](C)/C=C/C=C/C=C/1C`: the outcome in assay [3], in assay [4] and in assay [5] was Active.

In the case of `CCOC(=O)C1CCCCN1S(=O)(=O)c1cccc([N+](=O)[O-])c1` (stereo not drawn), the negative-log IC50 (pIC50) in assay [1] is 5.55; in assay [2], below 4.00.

In the case of `COc1cc(CCCOC(=O)C2CCCCN2S(=O)(=O)Cc2ccccc2)cc(OC)c1OC` (racemic), in assay [1], the pIC50 is 6.70.

For `CCOC(=O)C1CCCCN1C(=O)C(=O)C(C)CC` (stereo not drawn), the pIC50 in assay [1] is below 4.52; in assay [2], below 4.00.

In the case of `COc1cc(CCCOC(=O)C2CCCCN2S(=O)(=O)c2cccc(N)c2)cc(OC)c1OC` (stereo not drawn), the pIC50 was 6.59 in assay [1] and below 4.00 in assay [2].

For the compound `O=C(OCCCc1cccnc1)C1CCCCN1S(=O)(=O)c1cccc([N+](=O)[O-])c1` (stereo not drawn), the pIC50 is 6.82 in assay [1] and 4.49 in assay [2].

`COc1cc(CCCOC(=O)C2CCCCN2S(=O)(=O)c2ccccc2)cc(OC)c1OC` (stereo not drawn) had a pIC50 in assay [1] of 6.92.

`COc1cc(CCCOC(=O)[C@@H]2CCCCN2S(=O)(=O)Cc2ccccc2)cc(OC)c1OC`: in assay [1], the pIC50 was 6.70. The pKi (commonly the Ki on a negative log10 scale, so that one unit is a factor of ten) in assay [6] was 6.64. The result in assay [5] was inactive.

Take `CCOC(=O)C1CCCCN1S(=O)(=O)Cc1ccccc1` (stereo not drawn): the values for the pIC50 in assay [1] and in assay [2] were 5.59 and 4.06, respectively.
